Bioassay records (PubChem)
The list is not random: actives were taken first. Their share in the collection is about 2.9%.
OX1R antag-1 – OX1R (human) antagonism | O43613 | OX1R-expressing cells, FRET antagonist read-out | inhibition, % at 6.6 µM | hit rate 1.8% among 330,000 | AID 485270; in the data active means inhibition mostly above about 38%, no sharp cut-off; inactive means mostly below about 40%
Target sequence (O43613 whole entry, looked up): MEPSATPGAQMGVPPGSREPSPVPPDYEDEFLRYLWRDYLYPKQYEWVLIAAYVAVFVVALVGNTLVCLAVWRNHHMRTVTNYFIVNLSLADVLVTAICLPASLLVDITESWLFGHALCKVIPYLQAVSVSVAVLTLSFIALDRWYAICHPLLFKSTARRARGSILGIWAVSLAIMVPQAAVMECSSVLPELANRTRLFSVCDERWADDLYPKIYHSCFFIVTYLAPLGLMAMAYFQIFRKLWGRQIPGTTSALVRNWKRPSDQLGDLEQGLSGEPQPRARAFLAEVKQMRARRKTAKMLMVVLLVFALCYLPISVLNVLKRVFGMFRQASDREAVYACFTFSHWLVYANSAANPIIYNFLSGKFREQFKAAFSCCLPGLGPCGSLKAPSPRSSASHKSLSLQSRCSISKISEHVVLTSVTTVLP
CHO-K1 Ca antag – nonselective inhibitor or artifact in parental CHO-K1 cells; ATP-induced calcium, Fluo-8 fluorescence; inhibition, % at 3 µM; hit rate 0.6% among 360,000;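 active means inhibition above a per-plate cutoff, the plate's mean sample inhibition plus 3 SD, cut at about 24% in these data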
CHO parental Ca – counter-screen: ATP calcium response change in parental CHO cells; AID 463079; parental CHO-K1, ATP-induced calcium, Fluo-8 fluorescence; inhibition, % at 5.6 µM; hit rate 0.63% among 330,000;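 active means inhibition above that plate's mean sample inhibition plus 3 SD, cut at about 26% in these data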
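Assay system: untransfected parental CHO cell line. Also added: ATP agonist challenge. Dosing: one dose, 5.6 µM nominal. Measured by: Fluo-8 fluorescence. Read-out: % inhibition. Benchmarks: ATP wells versus no-ATP DMSO wells. Repeats: no replicates.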
M1 PAM parental – M1 PAM counterscreen hit in parental CHO-K1 cells; ATP EC20, Fluo-8 calcium fluorescence; 0% at ATP EC20, 100% at ATP max; activation, % at 3 µM; hit rate 0.02% among 360,000;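 active means activation above the run cutoff, the mean activation of all test compounds plus 3 SD, cut at about 40% in these data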;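 further: peak over basal fluorescence ratio in a 140 s read after ATP addition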
OX1R antag-2 – antagonists of human orexin 1 receptor. inhibition, % at 5 µM. CHO/OX1R cells, Fluo-8 calcium fluorescence, orexin A. AID 434989. hit rate 0.43% among 330,000. O43613;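 active means inhibition above its plate's threshold, mean inhibition of all tested compounds on the plate plus 3 SD, cut at about 37% in these data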
CHO-K1 Ca ag – M1 agonist counterscreen hit in parental CHO-K1 cells | Fluo-8 calcium fluorescence; scaled to maximal ATP response, vehicle zero | AID 602248 | activation, % at 3 µM | hit rate 0.48% among 360,000; in the data active means activation above about 15%;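 further: untransfected CHO-K1 host cells lacking M1 receptor as counterscreen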
OX1R HTRF confirm – confirmation of human orexin 1 receptor antagonists, HTRF format | inhibition, % at 6.6 µM | hit rate 49% among 1,800 | shares compounds with OX1R antag-1 | OX1R-expressing cells, HTRF antagonist assay; in the data active means inhibition above about 55%;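 further: CHO cells expressing OX1R stimulated with orexin A at about EC80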
CHO-K1 HTRF cnt – counter-screen for OX1R antagonists: effect in parental CHO-K1 cells | shares compounds with OX1R antag-1 | HTRF counterscreen | inhibition, % at 6.6 µM | hit rate 48% among 1,800 | AID 493232; in the data active means inhibition above about 17%
A number is an active result.

Results for Cc1ccc(N(CC(=O)NC(C)C)C(=O)CCC(=O)Nc2nccs2)c(C)c1 ?
OX1R antag-1: inactive; CHO-K1 Ca antag: inactive; CHO parental Ca: inactive; M1 PAM parental: inactive; OX1R antag-2: inactive; CHO-K1 Ca ag: inactive

What do the screens show for `O=C(NCCO)c1ccc2c(c1)S(=O)(=O)c1ccccc1C2=O`?
OX1R antag-1: 108; CHO-K1 Ca antag: inactive; CHO parental Ca: inactive; M1 PAM parental: inactive; OX1R antag-2: inactive; CHO-K1 Ca ag: inactive; OX1R HTRF confirm: 65; CHO-K1 HTRF cnt: 67

How did CC1(C)CC(NS(=O)(=O)c2ccc(F)cc2)CC(C)(C)N1 do in these assays?
OX1R antag-1: 86; CHO-K1 Ca antag: inactive; CHO parental Ca: inactive; M1 PAM parental: inactive; OX1R antag-2: inactive; CHO-K1 Ca ag: inactive; OX1R HTRF confirm: inactive; CHO-K1 HTRF cnt: inactive

What do the screens show for `COc1cc(N=c2oc3c(C)ncc(CO)c3cc2C(N)=O)cc(OC)c1OC`?
OX1R antag-1: 120.9; CHO-K1 Ca antag: inactive; CHO parental Ca: inactive; M1 PAM parental: inactive; OX1R antag-2: inactive; CHO-K1 Ca ag: inactive; OX1R HTRF confirm: 54.7; CHO-K1 HTRF cnt: 58.2

Results for O=C(N/N=C/c1ccc([N+](=O)[O-])cc1)c1ccc2nc[nH]c2c1 ?
OX1R antag-1: 113.9; CHO-K1 Ca antag: inactive; CHO parental Ca: inactive; M1 PAM parental: inactive; OX1R antag-2: inactive; CHO-K1 Ca ag: inactive; OX1R HTRF confirm: inactive; CHO-K1 HTRF cnt: 41.3

How did N#C/C(=N\Nc1ccccc1Cl)C(=O)c1ccccc1 do in these assays?
OX1R antag-1: inactive; CHO-K1 Ca antag: inactive; CHO parental Ca: inactive; M1 PAM parental: inactive; OX1R antag-2: inactive; CHO-K1 Ca ag: inactive

What do the screens show for `O=C(NNC(=O)c1ccc(Cl)cc1Cl)c1ccncc1`?
OX1R antag-1: inactive; CHO-K1 Ca antag: inactive; CHO parental Ca: inactive; M1 PAM parental: inactive; OX1R antag-2: inactive; CHO-K1 Ca ag: inactive

How did CCN1C(=O)[C@H]2[C@@H](c3ccc(OC)cc3)N[C@]3(CCCN(Cc4ccc(OC)cc4)C3=O)[C@H]2C1=O do in these assays?
CHO-K1 Ca antag: inactive; M1 PAM parental: inactive; CHO-K1 Ca ag: inactive

Results for CN1C(=O)C2(OCC(C)([N+](=O)[O-])CO2)c2ccccc21 (stereo not drawn) ?
OX1R antag-1: inactive; CHO-K1 Ca antag: inactive; CHO parental Ca: inactive; M1 PAM parental: inactive; OX1R antag-2: inactive; CHO-K1 Ca ag: inactive

How did Cc1noc(C)c1CS(=O)(=O)c1ccc([N+](=O)[O-])cc1 do in these assays?
OX1R antag-1: 107; CHO-K1 Ca antag: inactive; CHO parental Ca: inactive; M1 PAM parental: inactive; OX1R antag-2: inactive; CHO-K1 Ca ag: inactive; OX1R HTRF confirm: 58; CHO-K1 HTRF cnt: 58

How did COC(=O)c1nc(C(=O)OC)c(C(=O)OC)nc1C(=O)OC do in these assays?
OX1R antag-1: 101.8; CHO-K1 Ca antag: inactive; CHO parental Ca: inactive; M1 PAM parental: inactive; OX1R antag-2: inactive; CHO-K1 Ca ag: inactive; OX1R HTRF confirm: inactive; CHO-K1 HTRF cnt: 22.0

What do the screens show for `O=C(NNC(=O)c1ccc([N+](=O)[O-])cc1Cl)c1ccncc1`?
OX1R antag-1: 103; CHO-K1 Ca antag: inactive; CHO parental Ca: inactive; M1 PAM parental: inactive; OX1R antag-2: inactive; CHO-K1 Ca ag: inactive; OX1R HTRF confirm: inactive; CHO-K1 HTRF cnt: 44

Results for COC(=O)c1ccccc1NC(=O)c1cc[n+](C)cc1 ?
OX1R antag-1: 83; CHO-K1 Ca antag: inactive; CHO parental Ca: inactive; M1 PAM parental: inactive; OX1R antag-2: inactive; CHO-K1 Ca ag: inactive; OX1R HTRF confirm: inactive; CHO-K1 HTRF cnt: 49

Results for CCC(=O)/C=C1/Sc2ccc(OC)cc2N1CC ?
OX1R antag-1: inactive; CHO-K1 Ca antag: inactive; CHO parental Ca: inactive; M1 PAM parental: inactive; OX1R antag-2: inactive; CHO-K1 Ca ag: inactive

Results for O=C(Nc1ccc2oc(-c3ccccc3)nc2c1)C1CCCO1 (stereo not drawn) ?
OX1R antag-1: 98; CHO-K1 Ca antag: inactive; CHO parental Ca: inactive; M1 PAM parental: inactive; OX1R antag-2: inactive; CHO-K1 Ca ag: inactive; OX1R HTRF confirm: inactive; CHO-K1 HTRF cnt: inactive

What do the screens show for `COc1ccccc1C(=O)Nc1sc2c(c1C(N)=O)CCCC2`?
OX1R antag-1: 79.3; CHO-K1 Ca antag: inactive; CHO parental Ca: inactive; M1 PAM parental: inactive; OX1R antag-2: inactive; CHO-K1 Ca ag: inactive; OX1R HTRF confirm: 69.4; CHO-K1 HTRF cnt: inactive

What do the screens show for `C=CCNc1nc(NCc2ccc(N(C)C)cc2)c2sc(-c3ccccc3)cc2n1`?
CHO-K1 Ca antag: inactive; M1 PAM parental: inactive; CHO-K1 Ca ag: inactive

How did O=C(NC1CC1(c1ccccc1)c1ccccc1)c1ccccc1 (stereo not drawn) do in these assays?
CHO-K1 Ca antag: inactive; M1 PAM parental: inactive; CHO-K1 Ca ag: inactive

Results for O=[N+]([O-])c1c(Nc2ccccc2O)cc(N2CCOCC2)c2nonc12 ?
OX1R antag-1: 80; CHO-K1 Ca antag: inactive; CHO parental Ca: inactive; M1 PAM parental: inactive; OX1R antag-2: inactive; CHO-K1 Ca ag: inactive; OX1R HTRF confirm: inactive; CHO-K1 HTRF cnt: 34

How did CC1=CC(=O)C=C(C)C1=NOS(=O)(=O)c1ccccc1 do in these assays?
CHO-K1 Ca antag: inactive; M1 PAM parental: inactive; CHO-K1 Ca ag: inactive

How did CCOC(=O)c1c(NC(=O)C2CCCN2S(=O)(=O)c2cccc3nsnc23)sc(C)c1C (stereo not drawn) do in these assays?
CHO-K1 Ca antag: inactive; M1 PAM parental: inactive; CHO-K1 Ca ag: inactive

Results for CC(=O)Nc1ccc(C(=S)NCCCO)cc1 ?
OX1R antag-1: inactive; CHO-K1 Ca antag: inactive; CHO parental Ca: inactive; M1 PAM parental: inactive; OX1R antag-2: inactive; CHO-K1 Ca ag: inactive

How did COc1ccc(-c2nc(S(=O)(=O)c3ccccc3)c(NCCCN3CCOCC3)o2)cc1 do in these assays?
OX1R antag-1: inactive; CHO-K1 Ca antag: inactive; CHO parental Ca: inactive; M1 PAM parental: inactive; OX1R antag-2: inactive; CHO-K1 Ca ag: inactive

What do the screens show for `CCn1c(C)c(C(=O)O)c2cc(OC)c3ccccc3c21`?
OX1R antag-1: 99; CHO-K1 Ca antag: inactive; CHO parental Ca: inactive; M1 PAM parental: inactive; OX1R antag-2: inactive; CHO-K1 Ca ag: inactive; OX1R HTRF confirm: 89; CHO-K1 HTRF cnt: inactive

What do the screens show for `CC1CN(C(=O)COC(=O)c2cc(Cl)ccc2Cl)CC(C)O1` (stereo not drawn)?
OX1R antag-1: inactive; CHO-K1 Ca antag: inactive; CHO parental Ca: inactive; M1 PAM parental: inactive; OX1R antag-2: inactive; CHO-K1 Ca ag: inactive

What do the screens show for `COc1ccc(C(=O)NC[C@H]2O[C@@H](n3cnc4c(N)ncnc43)[C@H](O)[C@@H]2O)cc1OC`?
CHO-K1 Ca antag: inactive; M1 PAM parental: inactive; CHO-K1 Ca ag: inactive
